In the library only some 3.5% were active in any assay of this set; here they are far more common.
RGS4 act: RGS4 potentiation or activation; HEK293 M3R/inducible RGS4, carbachol calcium flux Fluo4; active compounds read low; B-score at 10 µM; 310,000 tested, 0.92% active;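 active = B-score of the integrated calcium signal more than 4 SD below the library mean, with starting fluorescence not abnormally high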;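 note: negative B-score means reduced calcium response which marks RGS4 activation or potentiation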
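Detection: kinetic calcium fluorescence imaging with Fluo4-AM dye, 2 µM / Material: HEK293 cells with stable M3R and inducible RGS4 / Schedule: recording 10 s baseline at 1 Hz, 100 s post-agonist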
RGS4 inh: inhibitors of human RGS4 | P49798 | HEK293 M3R/RGS4 inducible, Fluo-4 calcium flux; active compounds read high; triggered by carbachol at its EC20 | B-score at 10 µM | 310,000 tested, 0.45% active | AID 463165;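 active = B-score, a plate-corrected calcium signal, over three deviations above library mean, with baseline fluorescence within five deviations of library mean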;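 note: RGS4 expression induced by doxycycline in cells with stable M3 receptor; B-score is computed from the integrated fluorescence ratio over baseline after carbachol; higher B-score means a larger calcium signal and so more RGS4 inhibition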
Target sequence (P49798 whole entry, looked up): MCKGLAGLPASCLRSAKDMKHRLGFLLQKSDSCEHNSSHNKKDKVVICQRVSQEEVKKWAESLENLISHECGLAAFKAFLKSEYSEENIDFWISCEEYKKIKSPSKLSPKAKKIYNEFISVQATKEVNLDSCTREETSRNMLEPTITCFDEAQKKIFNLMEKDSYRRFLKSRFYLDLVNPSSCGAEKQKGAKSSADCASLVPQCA
MrgX1 allo act: human MrgX1 positive allosteric modulation, primary screen; Q96LB2; MrgX1-HEK293, Fluo-4 calcium flux, FDSS; active compounds read high; B-score at 10 µM; 310,000 tested, 0.63% active; AID 588675;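 active = plate-corrected calcium response at least 3 library SD above typical, normal starting fluorescence, not activating the receptor alone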;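 note: compound read alongside a low EC10 to EC30 dose of BAM8-22 agonist; peak minus trough fluorescence over baseline measured at the second addition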
MrgX1 agonist: agonists of human MrgX1 receptor | AID 588627 | B-score at 10 µM | Q96LB2 | 310,000 tested, 0.44% active | MrgX1-HEK293 cells, Fluo-4 calcium fluorescence, agonist mode; active compounds read high;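 active = calcium response B-score plate-corrected fluorescence ratio at least 3 library SD, with starting fluorescence B-score inside 5 SD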
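Assay system: stable human MrgX1 HEK293 cell line. Quantity: 15,000 cells per well. Schedule: cells plated overnight, dye loaded 0.5 h 37 °C, 0.5 h room temperature. Detection: Fluo-4 NW calcium-flux fluorescence, kinetic read. Read-out basis: peak-minus-minimum fluorescence over baseline, converted to B scores. Control set: positive and negative control wells on each plate.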
MrgX1 antagonist: human MrgX1 receptor antagonism, primary screen. Q96LB2. MRGX1-HEK293 calcium flux, Fluo-4, BAM8-22 antagonism; active compounds read low. B-score at 10 µM. 310,000 tested, 1.3% active. AID 588676;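 active = calcium-response B-score plate-corrected more than 3 library SD below zero, starting fluorescence within 5 deviations, no agonist response on first addition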;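 note: peak minus trough fluorescence over baseline after final BAM8-22 challenge near maximal dose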
Starred values were filed as active, the others as inactive; i = inactive; . = no result shown; ! = a repeat was not active.

SMILES | RGS4 act | RGS4 inh | MrgX1 allo act | MrgX1 agonist | MrgX1 antagonist
O=C(NCCc1ccccc1)C(=O)NCC1OCCN1S(=O)(=O)c1cc(F)ccc1F (configuration not stated) | i | i | i | i | i
CCCc1nn2c(N)c(/C=C3\C=Nc4ccccc43)c(=O)nc2s1 | i | i | 16*! | i | i
O=C(CSc1nnc(CNC(=O)c2ccc(F)cc2)o1)NCc1ccc(F)cc1 | i | i | i | i | i
CC(C)[C@H](N[C@@H](C)c1ccccc1)c1c(O)ccc2ccccc12 | i | i | i | i | i
Cc1cc(NS(=O)(=O)c2ccc(Nc3nc(-c4sc(NC(=O)c5ccccc5)nc4C)cs3)cc2)no1 | -11* | i | i | i | i
COC(=O)CNc1nc(-c2cccnc2)nc2ccccc12 | . | . | i | i | i
Cc1ccc(C(=O)NCCC(=O)NCc2ccco2)cc1 | i | i | i | i | i
CCCCCC(=O)NNC(=S)NC(=O)c1ccc([N+](=O)[O-])cc1 | i | i | i | 61* | i
CC[C@H](C)/C=C/C1=CC2=C(Cl)C(=O)[C@@]3(C)OC(=O)C(C(=O)[C@H](C)[C@@H](C)O)=C3C2=CO1 | i | i | 10* | i | i
CC1=NN(C(=O)COc2cc(C)ccc2C(C)C)C(O)(c2ccccc2)C1 (configuration not stated) | i | i | 8* | i | i
COc1ccc(/C=C2\SC(=S)N(NS(=O)(=O)c3ccc(C)cc3)C2=O)c(OC)c1 | -8.2* | i | i | i | i
COc1ccc(N2CCN(C(=O)c3cc(-c4cc(OC)ccc4OC)nc4ccccc34)CC2)cc1 | -7* | i | i | i | i
CCCCn1c(N)c(N(CC(C)C)C(=O)c2ccc(OCC3CCCO3)cc2)c(=O)[nH]c1=O (configuration not stated) | i | i | i | i | -6.2*
COCC(=O)N1CCC(Oc2ccc(C(=O)N3CCN(C)C[C@@H]3C(C)C)cc2)CC1 | i | i | . | . | .
Cn1cccc1CC(=O)N/N=C/c1ccc(C(C)(C)C)cc1 | i | i | i | i | i
N/C(=N\OC(=O)Oc1ccccc1)c1ccc(Cl)cc1 | -9.5* | i | i | i | i
COc1cccc(CN(CC(=O)NC2CCCCC2)C(=O)c2csnn2)c1 | i | i | i | i | i
O=C1/C(=C/C=C/c2ccco2)SC(=S)N1NS(=O)(=O)c1ccccc1 | . | . | 7.9* | i | i
O=Cc1ccc(N2N=C(c3ccccc3)CC2c2ccccc2)cc1 (configuration not stated) | -10* | i | i | i | i
Cc1cc(C)nc(N2CCC(C(=O)N3CCN(c4cc(Cl)ccc4C)CC3)CC2)n1 | -7.3* | i | i | i | i
COc1ccc(Nc2nc(-c3cccc(OC)c3O)nc3ccccc23)cc1 | -7.6* | i | i | i | i
NS(=O)(=O)c1ccc(CNC(=O)C(c2ccccc2)c2ccccc2)cc1 | i | i | i | i | i
C=CCn1c(=O)c2ccccc2n2c(SCC(=O)NC(C)C)nnc12 | i | i | . | . | .
Cn1c(=O)c2c(nc(NCCOc3ccc(F)cc3)n2C)n(C)c1=O | i | i | i | i | i
ClCC1=Nc2cccc3cccc(c23)N1 | i | 8.7* | i | i | i
SMILES | RGS4 act | RGS4 inh | MrgX1 allo act | MrgX1 agonist | MrgX1 antagonist
CCCOc1ccc(-c2c(=O)n(OCC(=O)OCC)c3ccccc3[n+]2[O-])cc1 | i | i | i | i | i
CCN1CCCC1CNC(=O)C1CCN(C(=O)c2cc3sccc3n2Cc2ccc(F)cc2)CC1 (configuration not stated) | i | i | i | i | i
CN1CCN(CCCNC(=O)c2ccc(/C=C3\Sc4ccccc4N(Cc4ccc(F)cc4)C3=O)cc2)CC1 | -7.5* | i | . | . | .
CSc1ccc(OC2CCN(Cc3ccccc3)CC2)cc1 | -7.9* | i | i | i | i
CCCCc1cn([C@@H](CCCCN)C(=O)N2CCNCC2)nn1 | i | i | i | i | i
Cc1cccc(NC(=O)CN2C(=O)S/C(=C\C(=O)Nc3ccc(Cl)cc3)C2=O)c1 | i | i | i | i | -5.7*
CC(/C=N/NC(=O)c1ccc(Cn2cc([N+](=O)[O-])cn2)o1)=C\c1ccccc1 | i | i | i | i | -5.4*
C/C(=C/CCC(C)C1CCC2(C)C3CCC4C(C)(C)C(=O)CCC4(C)C3=CCC12C)C(=O)O (configuration not stated) | -7.8* | i | . | . | .
O=C(c1ccccc1NS(=O)(=O)c1cccc(C(F)(F)F)c1)N1CCc2ccccc21 | i | i | i | i | i
